According to ChEMBL document CHEMBL2429760, “Synthesis and structure evaluation of new complex butylarylpiperazin-1-yl derivatives” (Med Chem Res, 2013):

How the values were obtained:
[1] = tested on: Human immunodeficiency virus 1; test: Antiviral activity against Human immunodeficiency virus 1 3B infected in human MT4 cells assessed as inhibition of virus-induced cytopathogenicity after 4 days by MTT assay; format: functional, organism-based; conditions: MT4, 96 h
How it was run: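 MT-4 cells (1 × 10^4 per well) in RPMI with or without serial compound dilutions, acutely infected with HIV-1 at m.o.i. 0.01 (100 CCID50). After 4-day incubation at 37 °C, protection from virus-induced cytopathogenicity was read as cell viability by MTT. Compounds were made as 100 mM DMSO stocks and diluted in medium.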

[2] = Cytotoxicity against human MT4 cells after 96 hrs by MTT assay; format: cell-based
How it was run: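 Exponentially growing MT-4 cells seeded at 1 × 10^5 cells/ml in RPMI-1640 with 10 % FBS and penicillin/streptomycin. Incubated at 37 °C, 5 % CO2, with or without serial compound dilutions (100 mM DMSO stocks diluted in medium), run in parallel with the antiviral test. Viability by MTT after 96 h.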

| SMILES | EC50 [1] | CC50 at 96 h [2] |
| --- | --- | --- |
| O=c1c2ccccc2c2c(-c3ccccc3)c3c(=O)n(CCCCN4CCN(c5ccccn5)CC4)c(=O)c3c(-c3ccccc3)c12 | > 100 µM | > 100 µM |
| O=c1c2ccccc2c2c(-c3ccccc3)c3c(=O)n(CCCCN4CCN(CCc5ccccc5C(F)(F)F)CC4)c(=O)c3c(-c3ccccc3)c12 | > 9 µM | 9 µM |
| O=c1c2ccccc2c2c(-c3ccccc3)c3c(=O)n(CCCCN4CCN(c5ccc(F)cc5)CC4)c(=O)c3c(-c3ccccc3)c12 | > 100 µM | > 100 µM |
| O=c1c2ccccc2c2c(-c3ccccc3)c3c(=O)n(CCCCN4CCN(c5ccccc5)CC4)c(=O)c3c(-c3ccccc3)c12 | > 100 µM | > 100 µM |
| O=c1[nH]c(=O)c2c(-c3ccccc3)c3c(c(-c4ccccc4)c12)c(=O)c1ccccc13 | > 9 µM | – |
| O=c1c2ccccc2c2c(-c3ccccc3)c3c(=O)n(CCCCN4CCN(c5ccc(Cl)cc5)CC4)c(=O)c3c(-c3ccccc3)c12 | > 100 µM | > 100 µM |
| O=c1c2ccccc2c2c(-c3ccccc3)c3c(=O)n(CCCCN4CCN(c5ccccc5F)CC4)c(=O)c3c(-c3ccccc3)c12 | > 100 µM | > 100 µM |
| O=c1c2ccccc2c2c(-c3ccccc3)c3c(=O)n(CCCCN4CCN(c5ccccc5Cl)CC4)c(=O)c3c(-c3ccccc3)c12 | > 100 µM | > 100 µM |
